Laboratory results reported in ChEMBL document CHEMBL1145915, “Molecular model of the alpha(IIb)beta(3) integrin” (J Med Chem, 2003).

What follows are molecules tested against Integrin alpha-IIb/beta-3 (Homo sapiens, UniProt P05106+P08514) (assay: Inhibition of human alphaIIb-beta3 integrin in platelet aggregation assay).
Sequence of Integrin alpha-IIb/beta-3 (P05106 27-788 limits assumed): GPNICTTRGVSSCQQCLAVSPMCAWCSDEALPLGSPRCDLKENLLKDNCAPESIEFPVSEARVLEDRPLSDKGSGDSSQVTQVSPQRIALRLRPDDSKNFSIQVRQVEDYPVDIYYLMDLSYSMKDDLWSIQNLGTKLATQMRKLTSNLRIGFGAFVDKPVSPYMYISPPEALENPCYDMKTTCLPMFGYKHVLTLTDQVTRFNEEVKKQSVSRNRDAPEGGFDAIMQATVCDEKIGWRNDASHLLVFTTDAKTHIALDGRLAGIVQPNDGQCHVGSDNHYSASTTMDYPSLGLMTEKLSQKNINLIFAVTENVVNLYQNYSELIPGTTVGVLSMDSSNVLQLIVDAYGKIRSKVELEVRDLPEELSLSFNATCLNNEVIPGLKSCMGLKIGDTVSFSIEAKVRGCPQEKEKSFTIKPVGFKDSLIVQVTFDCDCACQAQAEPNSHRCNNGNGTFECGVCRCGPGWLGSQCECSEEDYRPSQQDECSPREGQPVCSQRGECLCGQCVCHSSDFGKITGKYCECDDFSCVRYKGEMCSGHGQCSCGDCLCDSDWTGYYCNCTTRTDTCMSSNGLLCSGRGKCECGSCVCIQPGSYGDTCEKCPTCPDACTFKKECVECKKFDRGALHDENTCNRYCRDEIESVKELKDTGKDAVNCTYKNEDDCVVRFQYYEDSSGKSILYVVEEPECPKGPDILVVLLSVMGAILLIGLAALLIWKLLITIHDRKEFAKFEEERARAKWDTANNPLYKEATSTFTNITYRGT
Sequence of Integrin alpha-IIb/beta-3 (P08514 32-887 limits assumed): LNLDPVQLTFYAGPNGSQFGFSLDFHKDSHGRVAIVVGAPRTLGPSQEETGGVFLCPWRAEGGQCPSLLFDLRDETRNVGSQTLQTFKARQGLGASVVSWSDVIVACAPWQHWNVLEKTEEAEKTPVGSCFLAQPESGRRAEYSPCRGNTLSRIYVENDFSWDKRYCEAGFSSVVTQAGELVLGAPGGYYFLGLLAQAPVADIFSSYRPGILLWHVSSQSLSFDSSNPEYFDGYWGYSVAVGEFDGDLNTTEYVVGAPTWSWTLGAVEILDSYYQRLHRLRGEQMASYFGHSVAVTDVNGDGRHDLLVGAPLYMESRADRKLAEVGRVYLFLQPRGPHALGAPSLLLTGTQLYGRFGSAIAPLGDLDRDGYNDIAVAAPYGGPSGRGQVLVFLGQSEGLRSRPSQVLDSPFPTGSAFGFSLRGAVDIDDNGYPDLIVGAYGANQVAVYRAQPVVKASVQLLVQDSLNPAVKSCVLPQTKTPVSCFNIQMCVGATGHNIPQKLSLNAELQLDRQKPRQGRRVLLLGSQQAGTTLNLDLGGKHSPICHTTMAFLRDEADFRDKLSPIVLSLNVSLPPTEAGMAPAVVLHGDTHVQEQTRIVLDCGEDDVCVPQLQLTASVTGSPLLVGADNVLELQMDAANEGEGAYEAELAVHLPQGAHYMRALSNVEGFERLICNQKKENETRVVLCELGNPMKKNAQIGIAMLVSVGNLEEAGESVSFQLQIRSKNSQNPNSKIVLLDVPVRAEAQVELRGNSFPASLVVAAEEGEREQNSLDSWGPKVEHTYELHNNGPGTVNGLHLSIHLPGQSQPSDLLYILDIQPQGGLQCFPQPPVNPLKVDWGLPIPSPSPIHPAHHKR
Sequence of Integrin alpha-IIb/beta-3 (P08514 891-1039 limits assumed): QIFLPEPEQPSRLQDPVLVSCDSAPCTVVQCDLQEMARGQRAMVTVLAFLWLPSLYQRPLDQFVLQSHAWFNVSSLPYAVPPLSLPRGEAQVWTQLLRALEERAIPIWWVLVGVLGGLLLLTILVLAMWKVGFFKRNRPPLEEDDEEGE

Row | IC50 | Compound
1 | 10 nM | O=C(NC[C@H](NS(=O)(=O)c1ccccc1)C(=O)O)c1ccc(OCCC2CCNCC2)cc1

Each molecule was assayed against Integrin alpha-V/beta-3 (Homo sapiens, UniProt P05106+P06756) (assay: Inhibition of binding to human Vitronectin receptor (integrin alphaV-beta3)).
Type: protein-complex assay
In short: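 Scintillation proximity binding assay with lyophilized wheat germ agglutinin SPA beads. Receptor was αvβ3 integrin purified from HEK 293 cells overexpressing human recombinant αvβ3. Tracer was a 125I-labeled ligand, and test compounds were scored by displacement of its binding.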

Sequence of Integrin alpha-V/beta-3 (P05106 27-788 limits assumed): as the sequence (P05106 27-788 limits assumed) above
Sequence of Integrin alpha-V/beta-3 (P06756 31-889 limits assumed): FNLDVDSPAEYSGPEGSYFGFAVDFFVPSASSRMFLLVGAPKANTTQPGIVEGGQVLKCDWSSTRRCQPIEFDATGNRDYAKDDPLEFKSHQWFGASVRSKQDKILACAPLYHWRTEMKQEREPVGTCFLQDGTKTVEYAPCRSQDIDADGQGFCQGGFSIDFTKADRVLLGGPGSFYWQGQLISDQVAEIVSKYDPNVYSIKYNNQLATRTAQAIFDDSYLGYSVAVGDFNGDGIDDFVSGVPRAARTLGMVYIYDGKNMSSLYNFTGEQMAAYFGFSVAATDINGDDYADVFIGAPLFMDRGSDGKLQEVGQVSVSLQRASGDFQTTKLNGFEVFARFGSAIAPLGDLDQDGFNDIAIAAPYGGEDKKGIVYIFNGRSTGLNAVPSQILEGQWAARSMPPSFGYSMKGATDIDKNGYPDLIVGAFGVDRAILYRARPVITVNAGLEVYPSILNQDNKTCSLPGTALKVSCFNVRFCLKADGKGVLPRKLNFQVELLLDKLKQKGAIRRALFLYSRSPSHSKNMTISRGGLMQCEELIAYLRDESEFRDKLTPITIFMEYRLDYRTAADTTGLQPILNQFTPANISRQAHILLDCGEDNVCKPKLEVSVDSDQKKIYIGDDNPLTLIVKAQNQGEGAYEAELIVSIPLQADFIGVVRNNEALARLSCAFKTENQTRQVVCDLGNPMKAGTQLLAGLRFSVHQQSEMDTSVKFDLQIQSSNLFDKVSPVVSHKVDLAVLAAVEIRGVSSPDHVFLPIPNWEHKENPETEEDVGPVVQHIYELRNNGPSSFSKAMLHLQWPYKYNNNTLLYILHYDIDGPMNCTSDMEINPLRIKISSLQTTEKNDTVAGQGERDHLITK
Sequence of Integrin alpha-V/beta-3 (P06756 891-1048 limits assumed): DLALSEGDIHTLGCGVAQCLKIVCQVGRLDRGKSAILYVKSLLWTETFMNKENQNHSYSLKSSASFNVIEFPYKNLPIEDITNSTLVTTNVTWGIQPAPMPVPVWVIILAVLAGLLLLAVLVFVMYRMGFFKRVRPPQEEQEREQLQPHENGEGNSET

Row | IC50 | Compound
2 | > 1000 nM | O=C(NC[C@H](NS(=O)(=O)c1ccccc1)C(=O)O)c1ccc(OCCC2CCNCC2)cc1
3 | 0.08 nM | Nc1cccc(CCc2ccc(C(=O)NC[C@H](NS(=O)(=O)c3ccccc3)C(=O)O)cc2)n1
4 | 3.3 nM | O=C(O)CC(NC(=O)CCCCc1ccc2c(n1)NCCC2)c1cncnc1 (stereo not drawn)

The remaining lines, values behind:

Row | Compound | IC50
5 | O=C(NC[C@H](NS(=O)(=O)c1ccccc1)C(=O)O)c1ccc(N2CCNCC2)cc1 | > 1000 nM
6 | CC1(C)[C@@H]2CC[C@@]1(CS(=O)(=O)N[C@@H](CNC(=O)c1ccc(CCc3ccc4c(n3)NCCC4)cc1)C(=O)O)C(=O)C2 | 0.11 nM
7 | CCCCS(=O)(=O)N[C@@H](Cc1ccc(OCCCCC2CCNCC2)cc1)C(=O)O [TIROFIBAN] | > 1000 nM
8 | N=C(N)NCCC[C@H](N)C(=O)NCC(=O)N[C@@H](CC(=O)O)C(=O)O | > 10000 nM
